Shown are actives, neighbours in structure and some others; about 2.2% of the full set was active somewhere.
eIF4E-4G inh: eIF4E–eIF4G protein interaction inhibitors, primary screen, biochemical, uHTS, TR-FRET, eIF4GI fragment | TR-FRET eIF4E-eIF4GI(517-606) binding, 2 h | Eukaryotic translation initiation factor 4E (Mus musculus) + Eukaryotic translation … | inhibition, % at 21.7 µM | AID 782, 2007 | hit rate 0.37% among 220,000;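 active = inhibition above about 30%, limit read from the data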;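 also: 0% = full FRET control wells and 100% = background wells lacking eIF4GI fragment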
Target sequence (P63073 whole entry, looked up, the tested form may be a part): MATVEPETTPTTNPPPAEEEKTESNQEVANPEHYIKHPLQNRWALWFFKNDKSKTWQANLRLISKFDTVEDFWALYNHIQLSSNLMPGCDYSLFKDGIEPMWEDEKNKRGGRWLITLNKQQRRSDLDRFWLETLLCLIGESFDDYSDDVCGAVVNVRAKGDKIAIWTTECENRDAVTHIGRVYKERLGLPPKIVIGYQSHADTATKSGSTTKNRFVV
Target sequence (Q04637 whole entry, looked up, the tested form may be a part): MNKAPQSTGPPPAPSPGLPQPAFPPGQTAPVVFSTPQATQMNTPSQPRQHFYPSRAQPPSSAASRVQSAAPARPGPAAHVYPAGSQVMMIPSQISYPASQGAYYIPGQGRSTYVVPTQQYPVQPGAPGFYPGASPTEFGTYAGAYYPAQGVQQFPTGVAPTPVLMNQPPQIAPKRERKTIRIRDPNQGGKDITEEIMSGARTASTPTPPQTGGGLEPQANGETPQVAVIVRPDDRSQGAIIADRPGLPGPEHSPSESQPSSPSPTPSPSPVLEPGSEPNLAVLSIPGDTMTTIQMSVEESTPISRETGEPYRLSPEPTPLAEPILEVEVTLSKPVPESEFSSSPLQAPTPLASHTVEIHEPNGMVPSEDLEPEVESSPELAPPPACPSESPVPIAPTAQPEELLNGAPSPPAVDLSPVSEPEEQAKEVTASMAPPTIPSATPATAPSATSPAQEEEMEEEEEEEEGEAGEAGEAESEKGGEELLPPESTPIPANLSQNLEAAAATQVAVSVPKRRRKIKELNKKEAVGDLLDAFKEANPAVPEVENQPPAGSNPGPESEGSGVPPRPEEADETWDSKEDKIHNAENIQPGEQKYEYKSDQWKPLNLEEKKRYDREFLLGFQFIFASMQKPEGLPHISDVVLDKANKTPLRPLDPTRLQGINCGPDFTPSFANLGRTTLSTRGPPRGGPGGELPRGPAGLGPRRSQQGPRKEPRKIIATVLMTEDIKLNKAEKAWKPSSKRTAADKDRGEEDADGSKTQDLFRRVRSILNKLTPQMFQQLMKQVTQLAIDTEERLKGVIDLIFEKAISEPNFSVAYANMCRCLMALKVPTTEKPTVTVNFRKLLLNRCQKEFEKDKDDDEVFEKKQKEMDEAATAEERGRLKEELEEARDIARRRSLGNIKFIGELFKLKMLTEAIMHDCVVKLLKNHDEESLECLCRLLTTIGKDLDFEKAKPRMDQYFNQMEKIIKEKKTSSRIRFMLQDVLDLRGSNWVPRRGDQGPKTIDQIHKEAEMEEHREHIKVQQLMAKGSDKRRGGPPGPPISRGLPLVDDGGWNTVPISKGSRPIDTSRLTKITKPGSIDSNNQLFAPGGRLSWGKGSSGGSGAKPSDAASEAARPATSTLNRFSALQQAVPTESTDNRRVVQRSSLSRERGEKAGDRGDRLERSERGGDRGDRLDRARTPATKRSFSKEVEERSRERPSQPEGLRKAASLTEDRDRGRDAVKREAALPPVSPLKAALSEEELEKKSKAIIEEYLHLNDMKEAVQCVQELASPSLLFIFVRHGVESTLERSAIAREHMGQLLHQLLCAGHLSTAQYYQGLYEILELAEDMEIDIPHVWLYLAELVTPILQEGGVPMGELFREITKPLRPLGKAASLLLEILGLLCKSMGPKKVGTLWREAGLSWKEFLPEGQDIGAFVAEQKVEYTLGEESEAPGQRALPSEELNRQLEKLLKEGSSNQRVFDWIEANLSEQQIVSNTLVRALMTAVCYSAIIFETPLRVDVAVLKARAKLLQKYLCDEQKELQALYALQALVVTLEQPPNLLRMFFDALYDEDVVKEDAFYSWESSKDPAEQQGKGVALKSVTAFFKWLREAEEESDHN
Runt-CBFb FRET: inhibitors of RUNX1 Runt–CBFb binding, primary screen, biochemical, FRET, Cerulean-Runt, Venus-CBFb, uHTS; Cerulean-Runt/Venus-CBFb FRET ratio 530/480, 1 h; inhibition, % at 20 µM; hit rate 0.46% among 220,000; AID 1496, 2009;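 active = inhibition over about 50% at 20 µM in the single-dose screen, limit read from the data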;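 also: 0% = DMSO wells and 100% = excess unlabeled CBFb competitor control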
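System: Cerulean-labeled Runt domain protein | Quantity: 100 nM of each labeled protein | Schedule: 1 h compound exposure, room temperature | Detection: Fluorescence energy transfer, 422 nm excitation, 530/480 nm emission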
RanGTP-Impb inh: inhibitors of RanGTP-importin-beta interaction, primary screen, biochemical, FRET, CFP-Ran, YFP-importin-beta, homogeneous; hit rate 1.1% among 300,000; cell-free CFP-Ran/YFP-importin-beta FRET ratio; Ran GTPase (GTP-bound) - importin-beta complex; inhibition, % (concentration not given with the values);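 active = more than half of the replicate wells show a fall in the fluorescence ratio signal beyond about 16%, limit read from the data, passing the limit was not always enough; inconclusive = exactly half of the replicate wells pass the set limit; inactive = fewer than half of replicates pass the limit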;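 also: 0% = DMSO wells and 100% = Ran loaded with GDP instead of GTP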
PERK inhibitor: block of dimerizer-induced PERK translation repression, primary screen, PERK inhibitor project, CHO PERK-DD cells, SEAP luminescence, HTS; inhibition, % at 5.6 µM; hit rate 0.17% among 220,000; CHO PERK-DD fusion, SEAP luminescence translation reporter; Eukaryotic translation initiation factor 2-alpha kinase 3 (Homo sapiens), Q9NZJ5; AID 1416, 2008;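 active = inhibition above the mean inhibition of all tested compounds plus 3 SD, set separately per screening campaign, cut at about 2.9% in these data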;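 also: PERK kinase domain activated by AP20187 dimerizer at 100 nM; 0% = DMSO with dimerizer and 100% = rapamycin at 8.4 µM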
Hck Nef HTS: inhibitors of Nef-activated human Hck kinase, primary screen, biochemical, Z-Lyte FRET, 384-well, Hck-YEEI; AID 463187, 2010; Recombinant Hck-YEEI plus Nef, Z-Lyte FRET kinase assay; Tyrosine-protein kinase HCK (Homo sapiens), P08631; hit rate 0.68% among 220,000; inhibition, % at 20 µM;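 active = Hck-Nef kinase inhibition above about 50%, limit read from the data; inactive = inhibition below that limit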;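 also: 0% = DMSO with Hck plus Nef and 100% = Hck alone without Nef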
Runt-SMMHC FRET: inhibitors of RUNX1 Runt–CBFb-SMMHC binding, primary screen, biochemical, FRET, Cerulean-Runt, Venus-CBFb-SMMHC, uHTS; Runt-related transcription factor 1 (Homo sapiens) + Core-binding factor subunit beta …; Cerulean-Runt/Venus-CBFb-SMMHC FRET ratio 530/480, 1 h; inhibition, % at 20 µM; hit rate 0.74% among 220,000;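 active = mean inhibition across duplicate retests at 20 µM reaching about 50%, limit read from the data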;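 also: 0% = DMSO wells and 100% = wells with excess untagged CBFb-SMMHC; inhibitors lower the FRET ratio by blocking Runt binding to CBFb-SMMHC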
RUNX1 CBFb TR: inhibitors of RUNX1 Runt–CBFb binding, biochemical, TR-FRET; hit rate 20% among 480; inhibition, % at 20 µM; shares compounds with Runt-CBFb FRET; AID 1502, 2009; TR-FRET RUNX1 Runt domain-CBFb binding; in the data active = inhibition above about 40%
YIC FRET counter: YIC intramolecular FRET probe signal interference, dose response, counter-screen for RanGTP-importin-beta inhibitor project, biochemical, fluorescence FRET. shares compounds with RanGTP-Impb inh. Purified YIC probe, intramolecular FRET ratio YFP/CFP. IC50, µM. hit rate 40% among 1,000;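 active = fitted half-maximal inhibitory concentration no more than tenfold above the top dose tested; inconclusive = flat fit with 30 to 70% activity, or poor fit; inactive = half-maximal concentration beyond tenfold above the top dose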
Hck-Nef confirm: retest of Hck:Nef kinase inhibitor hits, confirmation, biochemical, Z-Lyte FRET, 384-well, p-Tyr peptide counterscreen; shares compounds with Hck Nef HTS; Recombinant Hck-YEEI:Nef, Z-Lyte FRET kinase assay; calls only at 10 µM; hit rate 28% among 1,300;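 active = average inhibition of at least 50%, with Z-scores no higher than 3 in both the phospho-tyrosine peptide and fluorescence counterscreens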
Numbers without * were called inactive; i = inactive; ? = inconclusive; / = no result shown; + = active, no number.

SMILES	eIF4E-4G inh	Runt-CBFb FRET	RanGTP-Impb inh	PERK inhibitor	Hck Nef HTS	Runt-SMMHC FRET	YIC FRET counter	others
c1ccc(CNc2ncnc3nc[nH]c23)cc1	2	0	-5	1	1	-2	/
O=S(=O)(c1ccc(N2CCOCC2)c(Cl)c1)N1CCOCC1	/	/	0	/	/	/	/
Nc1nnnn1/N=C/c1ccc(O)cc1	2	-1	-3	1	0	0	/
N=c1c(S(=O)(=O)c2ccc(Br)cc2)cc2c(=O)n3ccccc3nc2n1Cc1ccccc1	/	/	0	/	/	/	/
COc1ccccc1CC(=O)NC1CCCc2ccccc21 (stereo not drawn)	2	-1	-2	0	-5	4	/
CCOc1cc(/C=N/NC(=O)c2ccc(-c3csc(Nc4ccc(C)cc4)n3)cc2)ccc1OCC(=O)O	31*	24	/	2	52*	13	/	Hck-Nef confirm=i
CCOC(=O)c1c(NC(=O)CN2CCCc3ccccc32)sc(C(C)=O)c1C	-2	-2	21*	1	1	-4	>50
CCOC(=O)c1cc2c(=O)n3ccccc3nc2n(CCOC)c1=NC(=O)C(C)(C)C	2	77*	77*	0	101*	-16	/	RUNX1 CBFb TR=-7
COc1cc(C(=O)NCCCNc2nc3cc(C)cc(C)c3cc2C#N)cc(OC)c1OC	-3	/	21*	-2	19	73*	28*
Cc1ccc2nc(SCC(=O)NCc3ccco3)nc(=O)n2c1	/	/	-2	/	/	/	/
COc1cccc2c1CCc1c-2nc2ccccc2c1C(=O)O	/	/	3	/	/	/	/
Cc1ccc(SCC(=O)NC(C)(C)C)cc1	-2	1	5	0	2	1	/
COc1ccc(S(=O)(=O)N2CCCC2CNC(=O)C(=O)Nc2ccc(C)cc2)cc1 (stereo not drawn)	/	/	-1	/	/	/	/
CCNC(=O)C(=O)N1CCC2(CC1)OCCN2S(=O)(=O)c1ccc(C)cc1	/	/	-2	/	/	/	/
CCCCCCc1cc2cc(C(=O)Nc3ccccc3)c(=O)oc2cc1O	-6	113*	117*	1	72*	58*	/	Hck-Nef confirm=i
COc1cc([N+](=O)[O-])ccc1-c1ccc(/C=N/NC(=O)c2ccccc2O)o1	9	-18	-23	2	74*	-36	/	Hck-Nef confirm=i
O=C(Nc1ccc(-c2nc3ccccc3s2)c(O)c1)C1=COCCO1	4	59*	-31	1	67*	128*	/	RUNX1 CBFb TR=2
O=C(NC(=S)Nc1cccc(S(=O)(=O)NC2=NCCC2)c1)c1cc(-c2ccco2)nc2ccccc12	2	-9	-2	1	27	-6	/
Cc1ccc2cc(CCNC(=O)C3CCCCC3)c(=O)[nH]c2c1C	/	/	4	/	/	/	/
Cc1ccc(S(=O)(=O)N(C)C)cc1NC(=S)NCc1ccco1	-1	/	-2	2	113*	5	/	Hck-Nef confirm=+
Cc1c2c(n3c(nc4ccccc43)c1C#N)N(CCCN(C)C)CC2	6	100*	1	0	54*	91*	/	Hck-Nef confirm=i
Nc1c(C(=O)NCCN2CCOCC2)c2nc3ccccc3nc2n1CCc1ccccc1F	13	70*	93*	-1	51*	61*	/	RUNX1 CBFb TR=24;Hck-Nef confirm=i
CCc1noc(C)c1C(=O)Nc1nc(-c2cc(C)ccc2C)c(C)s1	-3	-2	2	0	0	1	/
Cc1ccc2nc(C)cc(Cl)c2c1	-1	1	-1	1	15	3	/
Cc1cccc(Oc2ccc(NC(=O)c3ccccc3C(=O)O)cc2)c1	5	0	-1	0	34	0	/
SMILES	eIF4E-4G inh	Runt-CBFb FRET	RanGTP-Impb inh	PERK inhibitor	Hck Nef HTS	Runt-SMMHC FRET	YIC FRET counter	others
CCN1CCN(Cc2ccc(NC(=O)c3ccc(C)c(NC(=O)c4ccc5n[nH]nc5c4)c3)cc2C(F)(F)F)CC1	-2	1	-2	/	76*	1	/	Hck-Nef confirm=+
O=C(COc1ccccc1)N/N=C/c1ccc(O[C@@H]2O[C@H](CO)[C@@H](O)[C@H](O)[C@H]2O)cc1	-4	0	6	1	2	-39	/
CN(C)Cc1c(O)ccc2c3c(c(=O)oc12)CCCCC3	3	70*	20*	0	76*	136*	22*	RUNX1 CBFb TR=4
O=C(CSc1nc2ccccc2o1)Nc1ccccc1N1CCOCC1	3	-1	3	-1	1	4	/
COc1ccc(NC(=O)CSc2nc3c(cc2C#N)CN(C)CC3)cc1	3	10	-1	/	/	6	/
O=C(O)/C=C/c1ccc([N+](=O)[O-])o1	16	2	8	1	27	0	/
COc1cc(/C=C/c2ccc3cccc(OC)c3n2)c(O)c([N+](=O)[O-])c1	1	0	0	1	69*	-1	/	Hck-Nef confirm=+
N=C(N)SCc1nc2ccccc2c(=O)n1-c1ccccc1Cl	3	0	26*	1	1	0	>50
CC(C)(C)c1cc(NCc2ccccn2)n2ncc(-c3ccc(Cl)cc3)c2n1	5	-5	2	1	-5	-3	/
CCOC(=O)C1CCN(C(=O)c2ccc(Cl)c(S(=O)(=O)N3CCCC3)c2)CC1	/	/	-3	/	/	/	/
C=CCn1c(O)c(C=Nc2ccccc2)sc1=S	2	2	-3	1	13	12	/
CC(=O)Oc1cc2oc(=O)cc(C)c2cc1Cl	-4	79*	13	1	+	113*	/	RUNX1 CBFb TR=-57

Screening data (PubChem)
